Experimental findings from ChEMBL document CHEMBL1138950, “Benzimidazole derivatives bearing substituted biphenyls as hepatitis C virus NS5B RNA-dependent RNA polymerase inhibitors: structure-activity relationship studies and identification of a potent and highly selective inhibitor JTK-109” (J Med Chem, 2006) are described below.

For data set [1], the target named is T1, Cytochrome P450 2C9 (Homo sapiens, UniProt P11712). Briefly: Induction of CYP450 2C9. The data set is classed as ADME.
Data set [2] in a line: Oral bioavailability in rat at 10 mg/kg. In kind it is ADME, organism-based. The following applies: in vivo.
For data set [3], the target named is T2, RNA-directed RNA polymerase (Hepacivirus hominis, UniProt O39930). Briefly: Inhibition of HCV 1b BK six His-tagged C-terminal truncated 544 amino acid NS5B RNA dependent RNA polymerase. Details: species or system Hepatitis C virus subtype 1b; call rule not given here. In outline:
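HCV genotype 1b (BK) NS5B lacking 47 C-terminal residues, His6-tagged, E. coli-expressed; 7 nM enzyme with 5 µg HCV 3′X RNA template-primer, 50 µM each ATP/GTP/CTP, 2 µM UTP plus [3H]-UTP; pH 7.5 Tris, 5 mM MgCl2. Compounds in DMSO (5% final). 60 min at 25 °C; TCA-precipitable radioactivity read. Triplicate, mean of three experiments.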

A further data set relates to Huh-5-2. Briefly: Viability of Huh5-2 cells by MTT assay. The note with it: Homo sapiens. The data set is classed as functional. On the technique in general: Tetrazolium assays rely on reduction of a dye to a coloured formazan, in cell work by metabolically active cells.
A short description of data set [4]: Therapeutic index, CC50 for viability of Huh5-2 cells/EC50 for inhibition of HCV subgenomic RNA replication. The data set is classed as cell-based, Huh-5-2. The following applies: human, read-out: Ratio CC50/EC50.
A short description of data set [5]: Plasma concentration in rat at 30 mg/kg, po after 1 hr. In kind it is ADME, organism-based. Details: dose 30 mg/kg, route oral. The method in brief: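 Rats dosed orally at 30 mg/kg; plasma sampled at 1 and 2 h; n = 2 or 3.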
Data set [6] can be described thus: Half life in rat at 10 mg/kg. In kind it is ADME, organism-based. More on the design: dose 10 mg/kg. The following applies: in vivo.
In data set [7] the target is Human immunodeficiency virus type 1 reverse transcriptase (Human immunodeficiency virus 1, UniProt Q72547). Briefly: Inhibition of HIV reverse transcriptase.
For data set [8], the target named is T1, Cytochrome P450 2C9. Briefly: Inhibition of CYP450 2C9. In kind it is ADME.
The target in another data set is Cytochrome P450 2D6 (Homo sapiens, UniProt P10635). The data set can be described thus: Inhibition of CYP450 2D6. The data set is classed as ADME.
Chain of Cytochrome P450 2D6 (P10635 whole entry): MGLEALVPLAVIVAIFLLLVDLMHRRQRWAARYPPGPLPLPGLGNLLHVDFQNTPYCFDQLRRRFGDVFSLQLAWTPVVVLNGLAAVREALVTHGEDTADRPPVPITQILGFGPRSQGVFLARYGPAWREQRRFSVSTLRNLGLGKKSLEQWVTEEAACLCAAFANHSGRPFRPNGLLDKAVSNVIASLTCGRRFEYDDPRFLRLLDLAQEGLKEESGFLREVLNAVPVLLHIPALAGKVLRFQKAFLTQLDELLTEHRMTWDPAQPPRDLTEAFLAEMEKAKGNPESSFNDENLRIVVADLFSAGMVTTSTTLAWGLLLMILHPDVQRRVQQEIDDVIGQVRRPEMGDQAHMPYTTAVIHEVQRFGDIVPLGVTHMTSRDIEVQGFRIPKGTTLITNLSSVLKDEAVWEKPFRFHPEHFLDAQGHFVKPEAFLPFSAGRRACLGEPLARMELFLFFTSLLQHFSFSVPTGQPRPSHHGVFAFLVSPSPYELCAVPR
The test system of a further data set is Rattus norvegicus. The data set can be described thus: Toxicity in rat up to 300 mg/kg/day after 4 weeks. In kind it is organism-based. The note with it: in vivo, 672 h.
Data set [9] is described as follows: Liver concentration in rat at 10 mg/kg, po after 2 hrs. The data set is classed as ADME, organism-based. Details: dose 10 mg/kg, route oral. The following applies: read-out: Drug uptake.
Data set [10] addresses T3, DNA polymerase alpha catalytic subunit (Homo sapiens, UniProt P09884).
T3 sequence (P09884 whole entry): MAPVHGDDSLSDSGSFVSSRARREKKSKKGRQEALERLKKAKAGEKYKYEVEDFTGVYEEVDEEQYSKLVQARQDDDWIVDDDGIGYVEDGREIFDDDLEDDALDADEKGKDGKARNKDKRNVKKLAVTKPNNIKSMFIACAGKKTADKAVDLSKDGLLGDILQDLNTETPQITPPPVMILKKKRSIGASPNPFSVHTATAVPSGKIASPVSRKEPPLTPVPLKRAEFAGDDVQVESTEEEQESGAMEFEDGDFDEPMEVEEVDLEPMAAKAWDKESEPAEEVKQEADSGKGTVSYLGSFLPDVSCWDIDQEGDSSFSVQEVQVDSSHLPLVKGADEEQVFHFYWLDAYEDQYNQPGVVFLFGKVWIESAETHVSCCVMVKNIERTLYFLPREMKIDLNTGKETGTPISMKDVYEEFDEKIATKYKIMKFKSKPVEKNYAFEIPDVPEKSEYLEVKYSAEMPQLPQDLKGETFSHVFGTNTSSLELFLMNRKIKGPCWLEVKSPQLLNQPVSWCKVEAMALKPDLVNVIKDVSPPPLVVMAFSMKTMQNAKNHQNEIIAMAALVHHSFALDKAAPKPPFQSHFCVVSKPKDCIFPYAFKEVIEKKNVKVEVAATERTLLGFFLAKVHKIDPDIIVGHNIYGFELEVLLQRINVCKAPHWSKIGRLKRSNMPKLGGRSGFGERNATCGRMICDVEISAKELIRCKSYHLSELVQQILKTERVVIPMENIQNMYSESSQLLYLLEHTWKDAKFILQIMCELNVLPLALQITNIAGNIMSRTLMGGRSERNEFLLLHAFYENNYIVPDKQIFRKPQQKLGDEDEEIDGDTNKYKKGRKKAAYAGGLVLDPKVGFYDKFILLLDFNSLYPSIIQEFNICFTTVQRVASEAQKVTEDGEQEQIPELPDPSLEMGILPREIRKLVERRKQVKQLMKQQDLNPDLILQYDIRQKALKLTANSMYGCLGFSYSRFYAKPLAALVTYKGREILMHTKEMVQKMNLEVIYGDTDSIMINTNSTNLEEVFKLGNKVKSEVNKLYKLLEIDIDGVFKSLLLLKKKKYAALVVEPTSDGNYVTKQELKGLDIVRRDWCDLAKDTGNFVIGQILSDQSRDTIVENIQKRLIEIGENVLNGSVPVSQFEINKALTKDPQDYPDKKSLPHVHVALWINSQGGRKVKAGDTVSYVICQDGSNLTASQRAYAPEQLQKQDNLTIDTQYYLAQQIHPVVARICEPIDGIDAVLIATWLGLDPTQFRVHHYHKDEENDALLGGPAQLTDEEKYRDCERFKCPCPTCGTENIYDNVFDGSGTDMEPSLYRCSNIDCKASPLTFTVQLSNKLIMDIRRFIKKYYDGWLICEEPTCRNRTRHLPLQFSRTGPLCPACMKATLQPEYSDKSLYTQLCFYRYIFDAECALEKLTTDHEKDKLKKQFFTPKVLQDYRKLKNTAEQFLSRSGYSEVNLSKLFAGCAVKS
The data set can be described thus: Inhibition of DNA polymerase alpha.

Data set [11] concerns the target T2, RNA-directed RNA polymerase. The data set can be described thus: Inhibition of HCV 2a NS5B RNA dependent RNA polymerase. Details: species or system Hepatitis C virus subtype 2a. The method in brief:
(§1)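 IC50 from the mean of four independent experiments; standard deviations within 30% of the mean.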

For data set [12] the target is unchanged. Briefly: Inhibition of HCV 2b NS5B RNA dependent RNA polymerase. Details: species or system Hepatitis C virus subtype 2b. The method in brief:
as §1

Data set [13] shares this target. The data set can be described thus: Inhibition of HCV 3a NS5B RNA dependent RNA polymerase. In outline:
as §1

A further data set addresses DNA polymerase beta (Homo sapiens, UniProt P06746). The data set can be described thus: Inhibition of DNA polymerase beta.
Data set [14] can be described thus: Inhibition of mammalian DNA dependent RNA polymerase.

T2 sequence (O39930 whole entry, the tested form may be a part): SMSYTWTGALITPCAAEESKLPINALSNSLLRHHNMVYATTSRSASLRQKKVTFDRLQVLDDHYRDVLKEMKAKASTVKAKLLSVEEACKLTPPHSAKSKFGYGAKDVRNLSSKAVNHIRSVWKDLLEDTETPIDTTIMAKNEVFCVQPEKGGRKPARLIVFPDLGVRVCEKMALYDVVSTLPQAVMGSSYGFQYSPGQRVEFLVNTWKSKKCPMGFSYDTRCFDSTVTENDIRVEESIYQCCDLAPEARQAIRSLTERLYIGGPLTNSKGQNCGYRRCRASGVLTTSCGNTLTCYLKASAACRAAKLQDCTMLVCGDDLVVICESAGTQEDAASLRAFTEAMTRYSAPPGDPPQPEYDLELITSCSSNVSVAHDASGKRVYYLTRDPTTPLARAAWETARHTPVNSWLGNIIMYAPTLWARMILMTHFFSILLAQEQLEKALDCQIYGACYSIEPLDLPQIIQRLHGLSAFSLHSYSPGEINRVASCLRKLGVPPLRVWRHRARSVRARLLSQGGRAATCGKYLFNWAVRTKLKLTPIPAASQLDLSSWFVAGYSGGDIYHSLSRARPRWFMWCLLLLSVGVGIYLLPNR
T1 sequence (P11712 whole entry): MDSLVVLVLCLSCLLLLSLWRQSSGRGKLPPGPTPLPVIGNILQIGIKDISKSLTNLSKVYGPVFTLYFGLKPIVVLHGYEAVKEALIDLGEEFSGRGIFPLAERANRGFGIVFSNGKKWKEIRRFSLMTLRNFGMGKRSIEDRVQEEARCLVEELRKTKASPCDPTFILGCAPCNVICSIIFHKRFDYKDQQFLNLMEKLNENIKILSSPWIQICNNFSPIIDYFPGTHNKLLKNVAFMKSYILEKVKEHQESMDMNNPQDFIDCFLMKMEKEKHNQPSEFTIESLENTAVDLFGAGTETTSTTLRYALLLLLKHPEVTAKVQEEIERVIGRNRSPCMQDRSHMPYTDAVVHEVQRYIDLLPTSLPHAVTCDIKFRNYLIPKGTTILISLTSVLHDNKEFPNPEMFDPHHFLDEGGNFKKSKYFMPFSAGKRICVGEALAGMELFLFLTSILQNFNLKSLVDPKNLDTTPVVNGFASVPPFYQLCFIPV

Take `O=C(O)c1ccc2c(c1)nc(-c1ccc(OCc3cc(N4CCCC4=O)ccc3-c3ccc(Cl)cc3)cc1F)n2C1CCCCC1`: the Activity result on Cytochrome P450 2C9 [1] is on record as “Not Active”; in the data set on Rattus norvegicus it was “Non-toxic”. In addition, in data set [2], the bioavailability (commonly the share of a dose that reaches the circulation, judged against a reference dose that is usually intravenous) was found to be 36%. Besides, the IC50 (usually the concentration that inhibits the measured activity by half) in data set [3] was 0.017 µM; in data set [7], above 10 µM; in data set [10], above 10 µM; in data set [11], 6.4 µM; in [12], 2 µM; in data set [13] it was 0.061 µM. Moreover, the IC50 (against DNA polymerase beta; in data set [14]) was above 10 µM in each case. In addition, the CC50 – broadly, the concentration that lowers cell viability or growth by half – in the data set on Huh-5-2 worked out at 25 µM. The selectivity ratio in [4] worked out at 78. In addition, the concentration at 1 h in data set [5] is 4 µM. In data set [6], the half-life (commonly the time in which the quantity being followed falls by half) is 2.1 h. Further, the Inhibition entry at Cytochrome P450 2C9 [8] and on Cytochrome P450 2D6 was “Not Active” throughout. The concentration at 2 h in data set [9] amounted to 78.5 µM.
